Bioassay records (PubChem)
GASC1_inh: blocks human GASC-1 (KDM4C) demethylase activity; Q9H3R0; GST-KDM4C 2-372, H3K9me3 peptide, LANCE TR-FRET; inhibition, % at 12.5 µM; 96,000 tested, 0.15% active;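 active means mean replicate inhibition above about 25%, with at least 55% of replicates also reaching it, limit read from the data, passing the limit was not always enough; inconclusive means only one of those two conditions met; inactive means neither condition met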
Target sequence (Q9H3R0 2-372 limits assumed): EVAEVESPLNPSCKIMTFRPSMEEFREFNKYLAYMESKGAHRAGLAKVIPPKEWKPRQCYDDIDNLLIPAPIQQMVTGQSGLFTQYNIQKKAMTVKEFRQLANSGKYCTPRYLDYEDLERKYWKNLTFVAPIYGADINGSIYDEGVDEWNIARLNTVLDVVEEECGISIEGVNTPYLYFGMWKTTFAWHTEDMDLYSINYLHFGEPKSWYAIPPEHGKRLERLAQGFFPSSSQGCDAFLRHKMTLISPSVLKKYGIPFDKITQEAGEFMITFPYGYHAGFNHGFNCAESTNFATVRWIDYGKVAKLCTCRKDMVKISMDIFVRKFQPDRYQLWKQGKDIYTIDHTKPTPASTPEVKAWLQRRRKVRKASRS
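System – N-terminal GST-fused human GASC-1 (KDM4C) fragment, residues 2-372 · Input – enzyme final amount 10 nM · Technique – LANCE TR-FRET, Eu antibody, ULight-streptavidin, EDTA, ex 340 nm, em 618/671 nm · Medium – HEPES buffer, pH 7.5, plus ascorbate · Incubation – enzyme reaction 30 min, then detection 60 min, both room temperature · Reagent – H3K9me3 peptide with Fe(II)/2OG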
Pf_Dd2_growth: blocks growth of Plasmodium falciparum Dd2 parasites; 94,000 tested, 2.3% active; P. falciparum Dd2 growth, SYBR Green, 72 h; stronger effect = lower value; activity change, % at 10 µM; in the data active means activity change below about -80%; inconclusive means no clear call, values can overlap the other calls
T_cruzi_growth-1: inhibitors of T. cruzi proliferation; T. cruzi beta-gal in NIH3T3, GalScreen luminescence, 90 h; inhibition, % at 8.34 µM; 77,000 tested, 5.9% active;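 active means mean inhibition above about 93%, with at least 55% of replicates each passing it, limit read from the data, passing the limit was not always enough; inconclusive means only one of those two conditions holds; inactive means neither condition holds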
IDH1_mut_inh: inhibitors of human IDH1 R132H; AID 624101; inhibition, % at 10 µM; IDH1 R132H reductase, diaphorase/resazurin fluorescence, 60 min; 70,000 tested, 0.18% active; O75874; in the data active means inhibition above about 34%; inconclusive means no clear call, values can overlap the other calls; inactive means below about 11%;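 further: 0% = DMSO and 100% = no enzyme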
T_cruzi_growth-2: blocks T. cruzi growth in NIH3T3 host cells. 5,600 tested, 72% active. shares compounds with T_cruzi_growth-1. inhibition, % at 8.35 µM. T. cruzi beta-gal in NIH3T3, GalScreen luminescence, 90 h;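 active means mean replicate inhibition above about 95% and at least 55% of replicates individually reaching it, limit read from the data; inconclusive means only one of the two criteria is met; inactive means neither criterion is met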
T_cruzi_growth-3: Trypanosoma cruzi proliferation inhibition | 5,600 tested, 21% active | T. cruzi beta-gal in NIH3T3, GalScreen luminescence, 90 h | shares compounds with T_cruzi_growth-1 | inhibition, % at 2.09 µM;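 active means mean inhibition above about 95%, with at least 55% of replicates also reaching it, limit read from the data; inconclusive means meets just one of the two conditions; inactive means meets neither condition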;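 further: plate controls were neutral control median for no effect and positive control median for full effect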
NIH3T3_tox: NIH/3T3 (mouse) viability loss | shares compounds with T_cruzi_growth-1 | NIH/3T3 viability, CellTiter-Glo ATP luminescence, 90 h | cytotoxicity (signal decrease), % at 8.35 µM | 5,600 tested, 14% active;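 active means mean signal decrease across replicates above about 35% based on untreated-well scatter, with enough replicates individually passing, limit read from the data; inconclusive means no rule stated though some were filed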;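 further: 0% = median of neutral control wells and 100% = median of positive control wells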
NIH3T3_tox_2: kills mouse NIH/3T3 fibroblasts | shares compounds with T_cruzi_growth-1 | NIH/3T3 viability, CellTiter-Glo ATP luminescence, 90 h | inhibition, % at 24.9 µM | 5,600 tested, 56% active | AID 651744;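 active means mean loss of cell viability signal at or above a set limit, and enough replicates individually reaching it; inconclusive means meets only the mean limit or only the replicate share; inactive means meets neither condition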;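 further: 0% = median of neutral control wells and 100% = median of positive control wells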
* hit, by the source's call; ? = inconclusive; . = no result shown. Shown are actives, neighbours in structure and some others; about 5.9% of the full set was active somewhere.

SMILES GASC1_inh Pf_Dd2_growth T_cruzi_growth-1 IDH1_mut_inh T_cruzi_growth-2 T_cruzi_growth-3 NIH3T3_tox NIH3T3_tox_2
COCc1cn([C@H]2C[C@@H]3O[C@H](CO)CC[C@@H]3O[C@@H]2CCc2ccc(-c3ccc(OC)cc3)cc2)nn1 . -38 . . . . . .
O=C(C[C@@H]1CC[C@H]2[C@@H](COC[C@@H](O)CN2S(=O)(=O)c2ccccc2)O1)Nc1ccc(-c2ccccc2)cc1 0 -10 97* . 106* 71 13 92*
COCC(=O)N1CCCCN2[C@H](CO)[C@H](c3ccc(C#Cc4ccc(OC)cc4)cc3)[C@@H]2C1 -1 6 42 . . . . .
CC(C)C#Cc1ccc2c(c1)O[C@H](CN(C)C(=O)c1ccccc1)[C@@H](C)CN([C@H](C)CO)S2(=O)=O 2 -65 115* 0 105* 61 0 30*
CC(C)CC#Cc1ccc2c(c1)O[C@@H](CN(C)C(=O)NC1CCCC1)[C@H](C)CN([C@@H](C)CO)S2(=O)=O -1 -23 118* 29 100* 77 19 9
O=C(C[C@H]1CC[C@@H]2[C@H](COC[C@H](O)CN2Cc2ccc3c(c2)OCO3)O1)Nc1ccccc1 2 -2 50 . . . . .
C[C@@H]1CN([C@@H](C)CO)S(=O)(=O)c2ccc(C#CC(C)(C)O)cc2O[C@H]1CN(C)Cc1ccncc1 0 -39 100* 2 100* 76 12 56*
CC(C)C#Cc1ccc2c(c1)O[C@@H](CN(C)Cc1cccnc1)[C@H](C)CN([C@H](C)CO)S2(=O)=O 1 -61 100* . 99* 92 40* 106*
CCCNC(=O)N(C)C[C@@H]1Oc2cc(C#Cc3cccc(F)c3)ccc2S(=O)(=O)N([C@@H](C)CO)C[C@@H]1C -1 -45 117* 0 110* 47 32 83*
CCCN(C)C[C@@H]1Oc2cc(C#Cc3ccc(F)cc3)ccc2S(=O)(=O)N([C@@H](C)CO)C[C@@H]1C 3 -64 85* 0 109* ? ? 106*
O=C(N/N=C/c1ccc(O)c(F)c1)c1ccccc1O . . . -1 . . . .
COc1ccccc1-c1ccc2c(c1)O[C@H](CN(C)S(=O)(=O)c1ccc(F)cc1)[C@@H](C)CN([C@H](C)CO)S2(=O)=O 1 -56 92 1 . . . .
C[C@@H]1CCCCO[C@H](CN(C)C(=O)Nc2ccc(C(F)(F)F)cc2)[C@@H](C)CN([C@@H](C)CO)C(=O)c2cc(NC(=O)Cc3ccccc3)ccc2O1 -1 -89* ? 2 101* 114* 2 ?
CC(C)CC#Cc1ccc2c(c1)O[C@@H](CN(C)Cc1ccc3c(c1)OCO3)[C@@H](C)CN([C@H](C)CO)S2(=O)=O . -36 93 -2 . . . .
CNC(=O)C[C@@H]1CC[C@@H]2[C@H](COc3ccc(NC(=O)c4ccc5c(c4)OCO5)cc3C(=O)N2C)O1 0 8 34 . . . . .
COc1ccc(CN(C)C[C@@H]2OCCCC[C@@H](C)Oc3ccc(NC(=O)Nc4cccc5ccccc45)cc3C(=O)N([C@@H](C)CO)C[C@H]2C)cc1 14 -59 79 0 . . . .
C[C@@H]1CN([C@H](C)CO)C(=O)Cc2cc(NC(=O)Nc3ccccc3)ccc2O[C@@H]1CN(C)Cc1ccc(Cl)c(Cl)c1 -1 -9 102* . 108* 41 6 104*
C[C@@H]1CCCCO[C@H](CN(C)S(=O)(=O)c2ccccc2)[C@H](C)CN([C@@H](C)CO)C(=O)c2cc(NC(=O)Nc3ccc(C(F)(F)F)cc3)ccc2O1 1 ? 107* 3 96* 111* -1 14
Cc1ccc(S(=O)(=O)N2CC[C@@H]3[C@H]2c2cc(-c4ccccc4F)ccc2N[C@@H]3CO)cc1 0 9 ? . 99* 76 38* 100*
C[C@H]1CN([C@@H](C)CO)C(=O)c2cc(C#Cc3ccccn3)cnc2O[C@H]1CN(C)Cc1ccncc1 3 11 44 3 . . . .
O=C(C[C@@H]1CC[C@@H]2[C@H](COC[C@@H](O)CN2C(=O)Nc2ccc(Cl)cc2)O1)NCCc1ccncc1 0 19 119* . 94 80 -14 -8
C[C@@H]1CCCCO[C@@H](CN(C)C(=O)Nc2ccc(C(F)(F)F)cc2)[C@@H](C)CN([C@H](C)CO)C(=O)c2cc(NC(=O)C3CCCCC3)ccc2O1 1 -69 101* 2 107* 76 14 -5
C[C@@H]1CCCCO[C@@H](CN(C)CC2CCCCC2)[C@@H](C)CN([C@H](C)CO)C(=O)c2cc(NC(=O)Nc3ccccc3)ccc2O1 -2 -65 103* 1 105* 97* 13 57*
CN1c2ccc(Br)cc2[C@@H]2[C@@H](CCN2C(=O)C2CC2)[C@H]1CO 3 -47 61 . . . . .
CCCC#Cc1ccc2c(c1)O[C@H](CN(C)S(=O)(=O)c1cccc(OC)c1)[C@H](C)CN([C@@H](C)CO)S2(=O)=O 6 -20 . 0 . . . .
SMILES GASC1_inh Pf_Dd2_growth T_cruzi_growth-1 IDH1_mut_inh T_cruzi_growth-2 T_cruzi_growth-3 NIH3T3_tox NIH3T3_tox_2
C[C@H]1CN([C@@H](C)CO)S(=O)(=O)c2ccc(/C=C/c3ccccc3)cc2O[C@@H]1CN(C)C -3 -31 95 -3 . . . .
CO[C@@H]1CN(C)C(=O)c2ccc(NC(=O)Nc3ccc(F)cc3)cc2OC[C@@H](C)NC[C@@H]1C 1 -3 . . . . . .
O=C(Nc1ccccc1)N1CCCCN2[C@H](CO)[C@H](c3ccc(C#CC4CC4)cc3)[C@@H]2C1 0 -5 76 . . . . .
CN(C)C(=O)c1ccc(-c2ccc([C@H]3[C@@H](CO)N4CCCCN(CCC(F)(F)F)C[C@H]34)cc2)cc1 0 -24 101* . 100* 89 -9 -5
C[C@@H]1CN([C@H](C)CO)S(=O)(=O)c2ccc(-c3ccncc3)cc2O[C@H]1CN(C)C(=O)c1cccc(F)c1 -1 -41 113* 0 84 78 2 47*
C[C@H](NC(=O)C[C@@H]1CC[C@@H]2[C@H](COC[C@H](O)CN2Cc2cc(F)ccc2F)O1)c1ccccc1 1 1 52 . . . . .
CCN1[C@H](C(=O)N(C)C)[C@@H](CO)[C@@H]2Cn3c(ccc(-c4cccc(C(=O)N(C)C)c4)c3=O)[C@@H]21 0 . 100* . 51 18 8 -6
C[C@H]1CN([C@@H](C)CO)S(=O)(=O)c2ccc(C#CC(C)(C)O)cc2O[C@@H]1CN(C)Cc1ccc(-c2ccccc2)cc1 0 -58 118* . 98* 112* 120* 104*
C[C@H](CO)N1C[C@H](C)[C@@H](CN(C)Cc2ccc(C(=O)Nc3ccccc3N)cc2)Oc2c(NC(=O)c3ccncc3)cccc2C1=O -1 -46 ? . 102* 88 18 25*
